Experimental findings from ChEMBL document CHEMBL4138097, “Investigation of pyrazolo-sulfonamides as putative small molecule oxytocin receptor agonists” (Eur J Med Chem, 2017) are described below.

The target in test [1] is T1, Vasopressin V1a receptor (Homo sapiens, UniProt P37288). In words: Displacement of [3H]-vasopressin from human vasopressin 1a receptor expressed in HEK293 cell membranes after 90 mins by microbeta scintillation counting method.
Target sequence in this assay (P37288 whole entry): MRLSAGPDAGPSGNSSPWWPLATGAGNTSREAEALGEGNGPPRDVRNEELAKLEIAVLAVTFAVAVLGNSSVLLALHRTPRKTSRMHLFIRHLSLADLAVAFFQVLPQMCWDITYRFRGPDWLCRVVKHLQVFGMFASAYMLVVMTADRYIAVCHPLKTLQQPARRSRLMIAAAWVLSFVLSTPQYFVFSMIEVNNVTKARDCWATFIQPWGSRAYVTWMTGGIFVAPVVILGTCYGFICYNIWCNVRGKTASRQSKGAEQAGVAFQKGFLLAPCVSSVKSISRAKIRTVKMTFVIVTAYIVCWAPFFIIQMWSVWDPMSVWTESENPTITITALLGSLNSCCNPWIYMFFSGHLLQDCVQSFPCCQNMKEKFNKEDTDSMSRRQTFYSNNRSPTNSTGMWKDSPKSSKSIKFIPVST
In test [2] the target is T1, Vasopressin V1a receptor. In words: Agonist activity at human vasopressin 1a receptor expressed in HEK293 cell membranes assessed as induction of IP1 accumulation at 0.1 to 10 uM measured after 1 hr by fluorescence assay. Type of test: functional, cell-based. In a few lines: (§1)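 IP1 accumulation in HEK or stably transfected CHO cells expressing hOTR or hV1aR. Compounds tested alone at 100 nM and 10 μM against vehicle (basal). Reference agonist was OT 10 nM at hOTR or AVP 10 nM at hV1aR. Non-transfected HEK cells given OT served as a specificity check. Mean ± S.E.M.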
Target sequence in this assay (P37288 whole entry, looked up): as the sequence (P37288 whole entry) above

Test [3] addresses T2, Oxytocin receptor (Homo sapiens) (UniProt P30559).
T2 sequence (whole entry): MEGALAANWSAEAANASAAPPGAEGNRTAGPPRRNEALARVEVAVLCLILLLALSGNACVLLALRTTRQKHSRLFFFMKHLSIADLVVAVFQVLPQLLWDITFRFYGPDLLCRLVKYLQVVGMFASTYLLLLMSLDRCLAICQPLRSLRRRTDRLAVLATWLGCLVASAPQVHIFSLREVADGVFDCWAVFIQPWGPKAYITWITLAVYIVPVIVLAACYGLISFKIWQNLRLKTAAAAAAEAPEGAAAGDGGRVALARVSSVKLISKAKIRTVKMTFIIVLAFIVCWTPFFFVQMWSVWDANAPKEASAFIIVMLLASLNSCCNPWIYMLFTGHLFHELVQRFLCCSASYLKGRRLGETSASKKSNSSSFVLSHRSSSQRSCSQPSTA
Briefly: Agonist activity at human OTR expressed in CHO cell membranes assessed as induction of IP1 accumulation at 0.1 to 10 uM measured after 1 hr by fluorescence assay. Type of test: functional, cell-based. In a few lines:
as §1

For test [4], the target named is T3, Oxytocin receptor (Homo sapiens, UniProt P30559).
T3 sequence (P30559 whole entry): T2 sequence (whole entry)
In words: Antagonist activity at human OTR expressed in CHO cell membranes assessed as inhibition of OT-induced IP1 accumulation measured after 1 hr by fluorescence assay. It counts as functional, cell-based.

The target in test [5] is T1, Vasopressin V1a receptor. In words: Agonist activity at human vasopressin 1a receptor expressed in CHO cell membranes assessed as induction of IP1 accumulation at 0.1 to 10 uM measured after 1 hr by fluorescence assay. Type of test: functional, cell-based. In a few lines:
as §1
Target sequence in this assay (P37288 whole entry, looked up): as the sequence (P37288 whole entry) above

In test [6] the target is T2, Oxytocin receptor (Homo sapiens). Briefly: Antagonist activity at human OTR expressed in CHO cell membranes assessed as inhibition of OT-induced IP1 accumulation by measuring IP1 level at 100 nM measured after 1 hr by fluorescence assay relative to control. It counts as functional, cell-based. Also on record: scale not given: the % may be the effect or the level left.

The target is the same in test [7]. In words: Antagonist activity at human OTR expressed in HEK293 cell membranes assessed as inhibition of OT-induced IP1 accumulation by measuring IP1 level at 100 nM measured after 1 hr by flourescence assay relative to control. It counts as functional, cell-based. Also on record: scale not given: the % may be the effect or the level left.
The target is the same in test [8]. In words: Agonist activity at human OTR expressed in CHO cell membranes assessed as increase in Ca2+ flux at 0.1 to 10 uM measured after 5 mins for every 2 secs by Ca5 dye based FLIPR assay. Type of test: functional. A digest of the protocol: (§2)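 Intracellular Ca2+ read by FLIPR with Ca5 dye in HEK or stably transfected CHO cells expressing hOTR or hV1aR. Compounds added alone at 100 nM and 10 μM. Response taken as the change in fluorescence.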

Test [9] addresses T1, Vasopressin V1a receptor. In words: Agonist activity at human vasopressin 1a receptor expressed in HEK293 cell membranes assessed as increase in Ca2+ flux at 0.1 to 10 uM measured after 5 mins for every 2 secs by Ca5 dye based FLIPR assay. Type of test: functional. In a few lines:
as §2
Target sequence in this assay (P37288 whole entry, looked up): as the sequence (P37288 whole entry) above

The target in test [10] is T1, Vasopressin V1a receptor. Briefly: Antagonist activity at human vasopressin 1a receptor expressed in HEK293 cell membranes assessed as inhibition of AVP-induced IP1 accumulation by measuring IP1 level at 100 nM measured after 1 hr by fluorescence assay relative to control. Type of test: functional, cell-based. Also on record: scale not given: the % may be the effect or the level left.
Target sequence in this assay (P37288 whole entry, looked up): as the sequence (P37288 whole entry) above

The target of test [11] is T2, Oxytocin receptor (Homo sapiens). In words: Positive allosteric modulation of human OTR expressed in HEK293 cell membranes assessed as increase in OT-induced IP1 accumulation at 10 uM measured after 1 hr by fluorescence assay. Type of test: functional, cell-based. In a few lines:
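hOTR-transfected HEK cells treated with ~EC10 OT (3 nM) plus compound (10 μM) or vehicle (0.1% DMSO). IP1 measured and compared with OT plus vehicle. Mean ± S.E.M.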

Test [12] shares this target. In words: Antagonist activity at human OTR expressed in HEK293 cell membranes assessed as inhibition of OT-induced increase in Ca2+ flux by measuring intracellular calcium level at 10 uM preincubated for 5 mins followed by OT addition measured after 5 mins for every 2 secs by Ca5 dye based FLIPR assay (reference value: 4.5 +/- 0.1%). Type of test: functional. In a few lines:
(§3)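 HEK cells were pre-incubated 5 min with compound (10 μM) or vehicle (0.1% DMSO). Agonist was then added: OT for hOTR, AVP for hV1aR. Peak Ca5 fluorescence was taken as fold-change over baseline. A 4-parameter fit gave pEC50 and Max. Run in duplicate with 5-6 independent replicates, mean ± S.E.M.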

Test [13] deals with T1, Vasopressin V1a receptor. Briefly: Antagonist activity at human vasopressin 1a receptor expressed in HEK293 cell membranes assessed as inhibition of AVP-induced increase in Ca2+ flux by measuring intracellular calcium level at 10 uM preincubated for 5 mins followed by AVP addition measured after 5 mins for every 2 secs by Ca5 dye based FLIPR assay (reference value: 5.2 +/- 0.2%). It counts as functional. A digest of the protocol: as §3
Target sequence in this assay (P37288 whole entry, looked up): as the sequence (P37288 whole entry) above

In test [14] the target is T1, Vasopressin V1a receptor. In words: Antagonist activity at human vasopressin 1a receptor expressed in CHO cell membranes assessed as inhibition of AVP-induced IP1 accumulation by measuring IP1 level at 100 nM measured after 1 hr by fluorescence assay relative to control. It counts as functional, cell-based. Also on record: scale not given: the % may be the effect or the level left.
Target sequence in this assay (P37288 whole entry, looked up): as the sequence (P37288 whole entry) above

Test [15] has as its target T2, Oxytocin receptor (Homo sapiens). In words: Agonist activity at human OTR expressed in HEK293 cell membranes assessed as increase in Ca2+ flux at 0.1 to 10 uM measured after 5 mins for every 2 secs by Ca5 dye based FLIPR assay. It counts as functional. In a few lines: as §2
The target is the same in test [16]. Briefly: Antagonist activity at human OTR expressed in HEK293 cell membranes assessed as inhibition of OT-induced IP1 accumulation by measuring IP1 level at 10 uM measured after 1 hr by fluorescence assay relative to control. It counts as functional, cell-based. Also on record: scale not given: the % may be the effect or the level left.
The target of test [17] is T3, Oxytocin receptor. In words: Antagonist activity at human OTR expressed in HEK293 cell membranes assessed as inhibition of OT-induced IP1 accumulation measured after 1 hr by fluorescence assay. It counts as functional, cell-based.
The target of test [18] is T3, Oxytocin receptor. Briefly: Displacement of [3H]-oxytocin from human OTR expressed in HEK293 cell membranes after 90 mins by microbeta scintillation counting method.
Test [19] deals with T2, Oxytocin receptor (Homo sapiens). In words: Antagonist activity at human OTR expressed in CHO cell membranes assessed as inhibition of OT-induced IP1 accumulation by measuring IP1 level at 10 uM measured after 1 hr by fluorescence assay relative to control. It counts as functional, cell-based. Also on record: scale not given: the % may be the effect or the level left.
Test [20] concerns the target T1, Vasopressin V1a receptor. In words: Antagonist activity at human vasopressin 1a receptor expressed in HEK293 cell membranes assessed as inhibition of AVP-induced IP1 accumulation by measuring IP1 level at 10 uM measured after 1 hr by fluorescence assay relative to control. It counts as functional, cell-based. Also on record: scale not given: the % may be the effect or the level left.

Test [21] addresses T1, Vasopressin V1a receptor. Briefly: Agonist activity at human vasopressin 1a receptor expressed in CHO cell membranes assessed as increase in Ca2+ flux at 0.1 to 10 uM measured after 5 mins for every 2 secs by Ca5 dye based FLIPR assay. Type of test: functional. A digest of the protocol:
as §2

Test [22] has as its target T1, Vasopressin V1a receptor. In words: Antagonist activity at human vasopressin 1a receptor expressed in CHO cell membranes assessed as inhibition of AVP-induced IP1 accumulation by measuring IP1 level at 10 uM measured after 1 hr by fluorescence assay relative to control. Set-up: scale not given: the % may be the effect or the level left. It counts as functional, cell-based.

Test [23] has as its target T1, Vasopressin V1a receptor. In words: Antagonist activity at human vasopressin 1a receptor expressed in HEK293 cell membranes assessed as inhibition of AVP-induced IP1 accumulation measured after 1 hr by fluorescence assay. It counts as functional, cell-based.
Target sequence in this assay (P37288 whole entry): as the sequence (P37288 whole entry) above
Test [24] concerns the target T1, Vasopressin V1a receptor. Briefly: Antagonist activity at human vasopressin 1a receptor expressed in CHO cell membranes assessed as inhibition of AVP-induced IP1 accumulation by measuring IP1 level measured after 1 hr by fluorescence assay. It counts as functional, cell-based.
Target sequence in this assay (P37288 whole entry): as the sequence (P37288 whole entry) above
For test [25], the target named is T2, Oxytocin receptor (Homo sapiens). Briefly: Agonist activity at human OTR expressed in HEK293 cell membranes induction of IP1 accumulation at 0.1 to 10 uM measured after 1 hr by fluorescence assay. Type of test: functional, cell-based. A digest of the protocol: as §1

The source made the active and inactive calls. No cut-off for these calls is given here. Where a SMILES comes first, the peptide text is derived from it. Bridges are numbered along the chain shown (N, C = ends). [ ]: non-standard residue; d: D form. Orn = NCCC[C@H](N)C(=O)O; Mpa = O=C(O)CCS

As to `O=S(=O)(Nc1ccnn1-c1ccccn1)c1ccc(Cl)cc1`, the Ki in test [1] and in [18] was > 10 µM throughout. In addition, the outcome in [2], in test [3], in test [5], in [8], in [9] and in test [11] was inactive. The result in test [15] and in test [21] was inactive. In addition, the IC50 in test [4], in test [17] (read-out: pIC50 (converted)), in test [23] and in [24] was > 10 µM in each case. In addition, the Activity was 83.9% in test [6]; 89.5% in test [7]; 85.9% in [10]; 103% in test [14]; 78.1% in test [16]; 71.1% in [19]. Moreover, the Activity in test [20] was 80.2%; in test [22], 116%. Further, the %max in test [12] is 4.5%; in test [13], 5.3%.

`CCOc1ccc(C[C@H]2NC(=O)CCSSC[C@@H](C(=O)N3CCC[C@H]3C(=O)N[C@@H](CCCN)C(=O)NCC(N)=O)NC(=O)[C@H](CC(N)=O)NC(=O)[C@H]([C@@H](C)O)NC(=O)[C@H]([C@@H](C)CC)NC2=O)cc1` [ATOSIBAN] ([Mpa][dY](Et)ITNCP[Orn]G-NH2; disulfide 1-6): the IC50 in test [17] (read-out: IC50) was determined as 0.372 µM.

Regarding `Cn1nccc1NS(=O)(=O)c1ccc(Cl)cc1`, the Ki in [1] and in test [18] was > 10 µM each time. Further, the outcome in test [25], in [2], in [3], in test [5], in [8] and in [9] was inactive. The result in test [11], in [15] and in [21] was inactive. For the same compound, the IC50 in test [4], in test [17] (read-out: pIC50 (converted)), in test [23] and in test [24] was > 10 µM each time. For the same compound, the Activity is 90.5% in test [6]; 82.5% in test [7]; 112% in test [10]; 100% in test [14]; 72.5% in [16]; 94.7% in test [19]. Moreover, the Activity in test [20] and in test [22] was 105% each time. The %max in test [12] was 4%; in [13] it was 5%.

Regarding `O=S(=O)(Nc1ccnn1-c1ccccn1)c1ccc(C(F)(F)F)cc1`, the Ki in [1] and in test [18] was > 10 µM in each case. The outcome in test [2], in [3], in [5], in test [8], in test [9] and in test [11] was inactive. Moreover, the outcome in [15] and in test [21] was inactive. For the same compound, the IC50 in test [4], in test [17] (read-out: pIC50 (converted)), in [23] and in test [24] was > 10 µM in each case. Moreover, the Activity was found to be 83.2% in [6]; 70.6% in test [7]; 109% in test [10]; 84.8% in test [14]; 65.5% in test [16]; 82.1% in test [19]. Besides, the Activity was found to be 104% in test [20] and 83.1% in [22]. In addition, the %max in [12] came out at 4.4%; in test [13], 5.3%.

As to `Cn1nccc1NS(=O)(=O)c1ccc(C(F)(F)F)cc1`, the Ki in test [1] and in [18] was > 10 µM throughout. For the same compound, the outcome in [25], in test [2], in test [3], in test [5], in test [8] and in [9] was inactive. Also, the outcome in [11], in [15] and in [21] was inactive. The IC50 in test [4], in [17] (read-out: pIC50 (converted)), in test [23] and in test [24] was > 10 µM each time. For the same compound, the Activity amounted to 85.5% in [6]; 98.3% in test [7]; 84.7% in test [10]; 86.5% in test [14]; 90.4% in test [16]; 79.5% in test [19]. Also, the Activity turned out to be 77.9% in test [20] and 79.3% in [22]. Also, the %max in test [12] amounted to 4.4%; in test [13], 5.1%.
